Test results from publication PMC12095820 (Scientific Reports, 2025).

Experiments:
Forced stability test = assay type: physicochemical; conditions: for Percentage degradation, Thermal: 50 °C; for Percentage degradation, Thermal / Percentage degradation, Acid / Percentage degradation, Basic / Percentage degradation, Luminous: 24 h; for Percentage degradation, Oxidative: H2O2 3%, 1 h; for Percentage degradation, Acid: HCl 0.1 N; for Percentage degradation, Basic: NaOH 0.1 N; for Percentage degradation, Luminous: Sunlight
Procedure, shortened: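 Compound stock (1 mL) was placed in a 5 mL volumetric flask for each stress. Acid and base arms used 1 mL of 0.1 N HCl or 0.1 N NaOH for 24 h, then were neutralised with the opposite reagent. Oxidative stress used 3.0% H2O2. For heat (50 °C oven, 24 h) and sunlight exposure (24 h), stock was diluted to volume in mobile phase in capped vials. Degradation was assessed chromatographically.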

LN-18 = assay: Antiproliferative MTT assay, 2D cell culture; assay type: cell-based; conditions: Homo sapiens, LN-18, 48 h, read-out: IC50 LN-18
Procedure, shortened: (§1)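 LN-18 and U373 cells were grown in phenol-red-free DMEM with 5% FBS and amino acids at 37 °C, 5% CO2. Cells (1 x 10³ per well) adhered 24 h, then were exposed 48 h to 0–140 µM compound, with 0.1% DMSO as vehicle. MTT (2.5 mg/mL in phenol-red-free medium) was applied 1 h at 37 °C. Plates were read at 540 nm after DMSO solubilisation and normalised to vehicle. Statistics: one-way ANOVA with Tukey.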

U373 = assay: Antiproliferative MTT assay, 2D cell culture; assay type: cell-based; conditions: Homo sapiens, U373 MG, 48 h, read-out: IC50 U373
Procedure, shortened: as §1

BJ = assay: MTT assay on non-cancerous control cells; assay type: cell-based; conditions: Homo sapiens, 48 h, read-out: IC50 BJ
Procedure, shortened: (§2)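 Non-tumour control cells were used: BJ fibroblasts in DMEM with 5% FBS, and MCF-10A in DMEM/F12 with 5% horse serum, insulin, EGF and hydrocortisone. Cells (1 x 10³ per well) adhered 24 h, then were treated 48 h with 0–140 µM compound in DMSO (0.1% vehicle control). MTT (2.5 mg/mL) was applied 1 h at 37 °C. Formazan was dissolved in DMSO, read at 540 nm and normalised to vehicle.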

MCF-10 A = assay: MTT assay on non-cancerous control cells; assay type: cell-based; conditions: Homo sapiens, 48 h, read-out: IC50 MCF-10 A
Procedure, shortened: as §2

Gli4 cells [1] = assay: 3D anti-migratory assay on aligned nanofibers; assay type: cell-based, human; conditions: 10 µM, non-cytotoxic concentration
[2] = test system: glioblastoma stem cells (Gli4); assay: Neurospheres formation assay; assay type: cell-based, human; conditions: proliferation medium, 0, 1 and 10 µM, 4 days
Procedure, shortened: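 Dissociated Gli4 cells (4000 per well) were plated in proliferation medium in round-bottom ultra-low-attachment wells pre-coated with poly-HEMA; a flat-bottom format was also run. Compound in DMSO was added to final 0, 1 and 10 µM. After 4 days, spheres were dissociated, and cells were mixed 1:1 with trypan blue and counted in a Neubauer chamber.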

Gli4 cells [3] = assay: 3D antiproliferative assay on non-aligned nanofibers; assay type: cell-based, human; conditions: proliferation and differentiation mediums, 0.1, 1 and 10 µM, 4 days
Gli4 cells [4] = assay: MTT assay, Gli4 in differentiation medium, flat bottom plate; assay type: cell-based, human; conditions: flat bottom, 0, 1 and 10 µM, compared to G-15
Procedure, shortened: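 Gli4 cells (4000 per well) were seeded in differentiation medium in flat-bottom wells treated with laminin/lysine. Compound was tested at 0, 1 and 10 µM. Viability was quantified by MTT 5 days after incubation and expressed as % viability. N=5.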

[5] = test system: GBM cell lines LN18 and U373; assay: Antiproliferative evaluation in 2D cell culture, summary over both GBM lines; assay type: cell-based, human; conditions: data not shown; crystals at 20 µM
Procedure, shortened: as §1

[6] = Dissolution in culture medium during antiproliferative assay; assay type: physicochemical; conditions: 20 µM

With Cc1ccc(S(=O)(=O)NC(=O)c2ccc3c(c2)[C@@H]2C=CC[C@@H]2[C@H](c2cc4c(cc2Br)OCO4)N3)cc1 [L-06, (3aS,4R,9bR)-4-(6-bromobenzo[d][1,3]dioxol-5-yl)-N-tosyl-3a,4,5,9b-tetrahydro-3 H-cyclopenta[c] quinoline-8-carboxamide] the “Percentage degradation, Thermal” value (Forced stability test) was 1.36%, the “Percentage degradation, Oxidative” value (Forced stability test) was 2.95% and the “Percentage degradation, Acid” value (Forced stability test) was 7.2%. The “Percentage degradation, Basic” value (Forced stability test) was 9.8%, the “Percentage degradation, Luminous” value (Forced stability test) was 0.15% and the IC50 (LN-18) was 67.7 µM. It also gave an IC50 (U373) of 67.7 µM, an IC50 (BJ) of 102 µM and an IC50 (MCF-10 A) of 33.8 µM. For the same compound, the “Reduction of migration of Gli4 cells on aligned NFS” value (Gli4 cells [1]) was roughly 50%, the Neurospheres formation [2] was “inhibit neurospheres formation” and the “Cell proliferation of Gli4 on non-aligned nanofibers” value (Gli4 cells [3]) was “non-antiproliferative activity”. The “Cell viability of the NS” value (Gli4 cells [4]) was “slightly decreased cell viability”.

In the case of O=C(NS(=O)(=O)c1ccc(Cl)cc1)c1ccc2c(c1)[C@@H]1C=CC[C@@H]1[C@H](c1cc3c(cc1Br)OCO3)N2 [L-37, (3aS,4R,9bR)-4-(6-bromobenzo[d][1,3]dioxol-5-yl)-N-((4-chlorophenyl)sulfonyl)-3a,4,5,9b-tetrahydro-3 H-cyclopenta[c] quinoline-8-carboxamide], the “Percentage degradation, Thermal” value (Forced stability test) is reported as 0.75%, the “Percentage degradation, Oxidative” value (Forced stability test) is reported as 0.5% and the “Percentage degradation, Acid” value (Forced stability test) is reported as 0.65%. For the same compound, the “Percentage degradation, Basic” value (Forced stability test) was 13.6%, the “Percentage degradation, Luminous” value (Forced stability test) was 3.5% and the IC50 (LN-18) was 40.7 µM. The IC50 (U373) was 39.8 µM, the IC50 (BJ) was 110 µM and the IC50 (MCF-10 A) was 23.9 µM. For the same compound, the Neurospheres formation [2] was “inhibit neurospheres formation”, the “Cell proliferation of Gli4 on non-aligned nanofibers” value (Gli4 cells [3]) was “trend to decrease cell proliferation” and the “Cell viability of the NS” value (Gli4 cells [4]) was “slightly decreased cell viability”.

With Brc1cc2c(cc1[C@@H]1Nc3ccccc3[C@@H]3C=CC[C@@H]31)OCO2 [G15, reference compound] the “IC50 in the cells assayed” value [5] was “not able to reach IC50 values”, the “Ability to dissolve into medium culture” value [6] was “formed crystals” and the Neurospheres formation [2] was “inhibit neurospheres formation”.

In the case of Cc1cc2c(C(C)C)c(O)c(O)c(C=O)c2c(O)c1-c1c(C)cc2c(C(C)C)c(O)c(O)c(C=O)c2c1O [Gossypol, reference compound], the IC50 (LN-18) is reported as 25.3 µM and the IC50 (U373) is reported as 33.8 µM.
